Here are results for 19 molecules from ChEMBL document CHEMBL1125349 (J Med Chem, 1992).

What is called pEC50 is the EC50 on a negative log10 scale, so that one unit is a factor of ten. A higher pEC50 goes with a low EC50.

pEC50: −log10 of the molar value. Non-standard residues stand in square brackets, D forms with d. Residues, ends and D or L forms follow the SMILES beside them. Ava = NCCCCC(=O)O

One assay concerns the target T1, Neuromedin-K receptor (Rattus norvegicus, UniProt P16177).
T1 sequence (P16177 whole entry): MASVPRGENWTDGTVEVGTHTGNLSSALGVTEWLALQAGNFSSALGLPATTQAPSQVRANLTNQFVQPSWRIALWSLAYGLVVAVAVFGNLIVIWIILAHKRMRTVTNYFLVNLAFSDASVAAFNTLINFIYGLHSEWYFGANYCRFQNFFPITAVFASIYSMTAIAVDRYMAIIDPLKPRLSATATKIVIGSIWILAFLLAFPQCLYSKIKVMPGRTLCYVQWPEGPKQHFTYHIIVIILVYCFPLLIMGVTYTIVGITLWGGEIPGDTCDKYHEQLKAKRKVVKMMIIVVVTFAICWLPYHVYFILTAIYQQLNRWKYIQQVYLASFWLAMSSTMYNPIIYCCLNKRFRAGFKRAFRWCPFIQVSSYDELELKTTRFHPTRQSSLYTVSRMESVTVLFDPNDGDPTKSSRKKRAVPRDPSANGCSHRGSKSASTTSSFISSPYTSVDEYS
Nature of the assay: In vitro agonistic activity against tachykinin receptor 3 of everted rat protal vein. The assay is classed as functional. The gist of the method:
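Everted isolated portal vein segments from male AH/A rats, 3-mL baths at 37 °C, 0.5 g resting tension, modified Krebs-Henseleit medium, isotonic contractions. […] Equipotent molar ratios were calculated and related to the reference agonist's mean EC50.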

Another assay has as its target T2, Substance-K receptor (Rattus norvegicus, UniProt P16610).
T2 sequence (P16610 whole entry): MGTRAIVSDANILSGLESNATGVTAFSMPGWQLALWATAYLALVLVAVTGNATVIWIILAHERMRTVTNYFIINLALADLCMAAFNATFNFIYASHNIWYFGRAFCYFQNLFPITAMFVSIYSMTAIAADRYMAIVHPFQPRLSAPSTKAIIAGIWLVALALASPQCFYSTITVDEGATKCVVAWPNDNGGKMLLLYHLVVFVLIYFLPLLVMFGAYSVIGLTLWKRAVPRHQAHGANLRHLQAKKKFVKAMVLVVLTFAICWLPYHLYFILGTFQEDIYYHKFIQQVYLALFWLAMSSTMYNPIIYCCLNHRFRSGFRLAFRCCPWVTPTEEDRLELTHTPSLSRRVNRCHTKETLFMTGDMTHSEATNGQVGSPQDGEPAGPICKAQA
Nature of the assay: In vitro agonistic activity against tachykinin receptor 2 of rat colon muscularis mucosae. The class given is functional. The essentials:
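Colon muscularis mucosae from male AH/A rats (250-350 g), 3-mL baths, 0.5 g resting tension, 35 °C, with atropine, mepyramine, methysergide and indomethacin (1 µM each). Isotonic contraction was recorded.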

The next assay concerns the target Substance-P receptor (Cavia porcellus, UniProt P30547). Nature of the assay: In vitro agonistic activity against tachykinin receptor 1 of guinea pig ileum longitudinal smooth muscle. The assay is classed as functional, tissue-based.

Chain of Substance-P receptor (P30547 whole entry): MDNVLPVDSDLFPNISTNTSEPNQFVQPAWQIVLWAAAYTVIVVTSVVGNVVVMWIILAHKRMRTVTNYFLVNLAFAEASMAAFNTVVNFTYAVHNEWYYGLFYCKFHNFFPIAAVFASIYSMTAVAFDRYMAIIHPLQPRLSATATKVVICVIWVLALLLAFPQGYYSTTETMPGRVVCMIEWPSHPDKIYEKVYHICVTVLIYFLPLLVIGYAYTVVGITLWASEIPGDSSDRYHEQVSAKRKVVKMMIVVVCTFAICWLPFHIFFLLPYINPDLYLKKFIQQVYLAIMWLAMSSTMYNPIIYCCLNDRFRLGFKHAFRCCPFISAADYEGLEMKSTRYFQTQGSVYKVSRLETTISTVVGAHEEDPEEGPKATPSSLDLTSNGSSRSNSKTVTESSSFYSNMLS

For the molecule `CSCC[C@H](NC(=O)[C@H](CC(C)C)N1CC[C@@H](NC(=O)[C@@H](NC(=O)[C@H](Cc2ccccc2)NC(=O)[C@H](CO)NC(=O)[C@H](CC(=O)O)NC(=O)[C@@H](N)CCCCN)C(C)C)C1=O)C(N)=O`, the negative-log EC50 (pEC50) is 5.93 at Neuromedin-K receptor, 8.43 at Substance-K receptor and 5.37 on Substance-P receptor.

As to `CSCC[C@H](NC(=O)[C@H](CC(C)C)N1CC2CCN(C(=O)[C@@H](NC(=O)[C@H](Cc3ccccc3)NC(=O)[C@H](CO)NC(=O)[C@H](CC(=O)O)NC(=O)[C@@H](N)CCCCN)C(C)C)C2C1=O)C(N)=O` (stereo not given in full), the pEC50 was 5.57 at Neuromedin-K receptor, 7.23 at Substance-K receptor and 5.95 at Substance-P receptor.

As for `CSCC[C@H](NC(=O)[C@H](CC(C)C)N1CC[C@]2(CCCN2C(=O)[C@H](Cc2ccccc2)NC(=O)[C@H](Cc2ccccc2)NC(=O)CCCCN)C1=O)C(N)=O`, the values for the pEC50 at Substance-K receptor and at Substance-P receptor were 5.86 and 6.51, respectively.

On to `CSCC[C@H](NC(=O)[C@H](CC(C)C)N1C[C@H]2CCN(C(=O)[C@H](Cc3ccccc3)NC(=O)[C@H](Cc3ccccc3)NC(=O)CCCCN)[C@H]2C1=O)C(N)=O`, for which the figures for the pEC50 at Neuromedin-K receptor, at Substance-K receptor and at Substance-P receptor were less than 4.74, 7.82 and 6.26, respectively.

In the case of `CSCC[C@H](NC(=O)[C@H](CC(C)C)N1CCC(NC(=O)[C@@H](NC(=O)[C@H](Cc2ccccc2)NC(=O)[C@H](CO)NC(=O)[C@H](CC(=O)O)NC(=O)[C@H](CCCCN)NC(C)=O)C(C)C)C1=O)C(N)=O` (stereo not given in full), the results for the pEC50 on Substance-K receptor and at Substance-P receptor were 8.89 and 7.36, respectively.

`CSCC[C@H](NC(=O)[C@H](CC(C)C)N1CCC(NC(=O)[C@H](Cc2ccccc2)NC(=O)[C@H](Cc2ccccc2)NC(=O)CCCCN)C1=O)C(N)=O` (stereo not given in full): the results for the negative-log EC50 (pEC50) on Neuromedin-K receptor, at Substance-K receptor and at Substance-P receptor were 4.97, 7.21 and 7.07, respectively.

Regarding `CSCC[C@H](NC(=O)[C@H](CC(C)C)NC(=O)[C@H]1CCCN1C(=O)[C@H](Cc1ccccc1)NC(=O)[C@H](Cc1ccccc1)NC(=O)CCCCN)C(N)=O`, the results for the pEC50 at Neuromedin-K receptor, at Substance-K receptor and on Substance-P receptor were less than 4.52, 7.04 and 6.08, respectively.

For the molecule `CSCC[C@H](NC(=O)[C@H](CC(C)C)N1CC2CCN(C(=O)[C@H](Cc3ccccc3)NC(=O)[C@H](Cc3ccccc3)NC(=O)[C@H](CO)NC(=O)[C@H](CC(=O)O)NC(=O)[C@@H](N)CCCCN)C2C1=O)C(N)=O` (stereo not given in full), the pEC50 was 5.58 at Neuromedin-K receptor, 7.35 on Substance-K receptor and 5.99 at Substance-P receptor.

On to `CSCC[C@H](NC(=O)[C@H](CC(C)C)NC(=O)CNC(=O)[C@@H](NC(=O)[C@H](Cc1ccccc1)NC(=O)[C@H](CO)NC(=O)[C@H](CC(=O)O)NC(=O)[C@@H](N)CCCCN)C(C)C)C(N)=O`, for which the pEC50 was 6.06 on Neuromedin-K receptor, 8.52 at Substance-K receptor and 7.21 at Substance-P receptor.

In the case of `CSCC[C@H](NC(=O)[C@@H](CC(C)C)N1C[C@H]2CCN(C(=O)[C@H](Cc3ccccc3)NC(=O)[C@H](Cc3ccccc3)NC(=O)CCCCN)[C@H]2C1=O)C(N)=O`, the pEC50 on Neuromedin-K receptor is less than 4.33; on Substance-K receptor, 5.68; on Substance-P receptor it was 5.28.

Turning to `CSCC[C@H](NC(=O)[C@H](CC(C)C)N1C[C@@H]2CCN(C(=O)[C@H](Cc3ccccc3)NC(=O)[C@H](Cc3ccccc3)NC(=O)CCCCN)[C@@H]2C1=O)C(N)=O`, the pEC50 is less than 5.09 on Neuromedin-K receptor, 5.92 at Substance-K receptor and 4.42 on Substance-P receptor.

As for `CSCC[C@H](NC(=O)[C@@H](CC(C)C)N1C[C@@H]2CCN(C(=O)[C@H](Cc3ccccc3)NC(=O)[C@H](Cc3ccccc3)NC(=O)CCCCN)[C@@H]2C1=O)C(N)=O`, the pEC50 was less than 4.52 on Neuromedin-K receptor, 6.25 at Substance-K receptor and 5.43 on Substance-P receptor.

On to `CSCC[C@H](NC(=O)[C@H](CC(C)C)NC(=O)[C@@H]1CCCN1C(=O)[C@H](Cc1ccccc1)NC(=O)[C@H](Cc1ccccc1)NC(=O)CCCCN)C(N)=O`, for which the pEC50 at Neuromedin-K receptor is less than 5.00; on Substance-K receptor, 4.89; on Substance-P receptor it was 7.87.

For `CSCC[C@H](NC(=O)[C@H](CC(C)C)NC(=O)CNC(=O)[C@H](Cc1ccccc1)NC(=O)[C@H](Cc1ccccc1)NC(=O)CCCCN)C(N)=O` (H-[Ava]FFGLM-NH2), the pEC50 on Neuromedin-K receptor is 4.95; at Substance-K receptor it was 5.92; on Substance-P receptor it was 7.42.

`CSCC[C@H](NC(=O)[C@H](CC(C)C)NC(=O)CNC(=O)[C@@H](NC(=O)[C@H](Cc1ccccc1)NC(=O)CCCCN)C(C)C)C(N)=O` (H-[Ava]FVGLM-NH2): the pEC50 was 7.03 at Substance-K receptor and 7.07 on Substance-P receptor.

`CSCC[C@H](NC(=O)[C@H](CC(C)C)NC(=O)CNC(=O)[C@@H](NC(=O)[C@H](Cc1ccccc1)NC(=O)[C@H](CO)NC(=O)[C@H](CC(=O)O)NC(=O)[C@@H](NC(=O)[C@H](CCCCN)NC(=O)[C@@H](N)Cc1cnc[nH]1)[C@@H](C)O)C(C)C)C(N)=O` [NEUROKININ A]: the pEC50 at Neuromedin-K receptor is 6.25; on Substance-P receptor it was 7.86.

For `CSCC[C@H](NC(=O)[C@H](CC(C)C)NC(=O)CNC(=O)[C@@H](NC(=O)[C@H](Cc1ccccc1)NC(=O)[C@H](Cc1ccccc1)NC(=O)[C@H](CC(=O)O)NC(=O)[C@H](Cc1c[nH]cn1)NC(=O)[C@H](CCSC)NC(=O)[C@@H](N)CC(=O)O)C(C)C)C(N)=O` [NEUROKININ B], the results for the pEC50 on Neuromedin-K receptor and on Substance-P receptor were 8.20 and 7.17, respectively.

For the molecule `CSCC[C@H](NC(=O)[C@H](CC(C)C)NC(=O)CNC(=O)[C@H](Cc1ccccc1)NC(=O)[C@H](Cc1ccccc1)NC(=O)[C@H](CCC(N)=O)NC(=O)[C@H](CCC(N)=O)NC(=O)[C@@H]1CCCN1C(=O)[C@H](CCCCN)NC(=O)[C@@H]1CCCN1C(=O)[C@@H](N)CCCN=C(N)N)C(N)=O` [SUBSTANCE P], at Neuromedin-K receptor, the pEC50 was 5.12.

With H-KDSFFGLM-NH2, the negative logarithm of the EC50 (pEC50) on Neuromedin-K receptor was 6.07; at Substance-K receptor, 7.48; at Substance-P receptor, 7.35.
